# Many of the other results were omitted from the sample, so hits are more common in it than they were.
# L major viab: Leishmania major promastigote growth inhibition, primary screen. Leishmania major promastigotes, resazurin fluorescence viability. inhibition, % at 10 µM. actives 9% (n = 200,000). AID 1063, 2008; in the data active = inhibition above about 50%;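 also: promastigotes grown with compound for 44 hours at 28 °C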
# S1P4 antag: S1P4 receptor antagonists, primary screen, cell-based | actives 0.26% (n = 220,000) | Sphingosine 1-phosphate receptor 4 (Homo sapiens), O95977 | AID 1510, 2009 | S1P4-expressing cells, antagonist mode, reporter read-out | inhibition, % at 4.98 µM; in the data active = inhibition above about 29%;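 also: 0% = wells stimulated with agonist and 100% = vehicle wells without agonist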
# Target sequence (O95977 whole entry, looked up): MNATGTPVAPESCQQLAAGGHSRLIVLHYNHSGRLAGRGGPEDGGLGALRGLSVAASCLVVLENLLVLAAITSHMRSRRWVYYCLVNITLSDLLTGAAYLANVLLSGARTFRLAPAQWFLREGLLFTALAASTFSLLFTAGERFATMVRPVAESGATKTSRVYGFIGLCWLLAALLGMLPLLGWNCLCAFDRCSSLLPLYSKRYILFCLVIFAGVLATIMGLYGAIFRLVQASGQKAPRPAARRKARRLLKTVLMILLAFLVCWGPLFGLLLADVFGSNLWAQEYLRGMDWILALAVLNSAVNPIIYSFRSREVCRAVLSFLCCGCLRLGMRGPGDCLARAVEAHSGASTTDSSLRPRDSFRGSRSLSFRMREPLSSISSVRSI
# Mdm2 ligase inh: MDM2-luciferase reporter signal enhancers, primary screen, MDM2 E3 ligase inhibitor project, cell-based, luminescence, 1536-well; actives 0.11% (n = 210,000); signal enhancement, % at 5 µM; E3 ubiquitin-protein ligase Mdm2 (Homo sapiens), Q00987; AID 1230, 2008; cell-based MDM2 ubiquitination luciferase reporter, 2 h; 0 = plate control, 100 = twice control, blank-subtracted;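 active = signal enhancement of 30% or more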;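 also: luminescence tracks abundance of the self-degrading MDM2-luciferase fusion protein; higher signal means inhibition of MDM2 E3 ligase activity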
#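 Test system: mammalian cells stably expressing self-ubiquitinating, self-degrading MDM2 E3–luciferase fusion; Amount: 2000 cells in each well; Medium: DMEM; Schedule: 4 h settle plus 2 h compound, 37 °C; Technique: SteadyLite luciferase luminescence after 15 min room-temperature reagent incubation; Benchmarks: plate control and blank wells.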
# S1P3 antagonist: S1P3 receptor antagonists, primary screen, cell-based | CHO S1P3 NFAT-BLA reporter, FRET fluorescence, antagonist mode | inhibition, % at 4.98 µM | Sphingosine 1-phosphate receptor 3 (Homo sapiens), Q99500 | actives 0.27% (n = 170,000);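 active = inhibition above the plate cutoff, the mean inhibition of test wells on that plate plus 3 SD, cut at about 28% in these data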;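 also: cells challenged with S1P at its EC80 of 0.8 µM; blue over green emission ratio from cleaved BLA substrate after 4 h stimulation; 0% = S1P-stimulated wells and 100% = unstimulated DMSO-only wells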
# S1P4 agonist: S1P4 receptor agonists, primary screen, cell-based; Sphingosine 1-phosphate receptor 4 (Homo sapiens), O95977; S1P4-expressing cell line, agonist reporter assay; activation, % at 4.98 µM; actives 0.35% (n = 220,000); AID 1509, 2009; in the data active = activation above about 11%;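 also: 0% = DMSO vehicle and 100% = reference agonist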
# S1P4 ag conf: S1P4 receptor agonists, retest, confirmation, cell-based, high throughput; shares compounds with S1P4 agonist; activation, % at 4.98 µM; S1P4 agonist cell-based reporter assay; actives 7% (n = 740); AID 1523, 2009; in the data active = activation above about 12%;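 also: 0% = vehicle and 100% = full reference agonist response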
# S1P1 agonist: S1P1 receptor agonists, human, counter-screen for S1P4 agonist project, cell-based; activation, % at 4.98 µM; actives 4% (n = 740); shares compounds with S1P4 agonist; S1P1 agonist cell-based assay, activation; in the data active = activation above about 21%;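 also: 0% = vehicle wells and 100% = reference agonist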
# * hit, by the source's call; . = no result given.
SMILES,L major viab,S1P4 antag,Mdm2 ligase inh,S1P3 antagonist,S1P4 agonist,S1P4 ag conf,S1P1 agonist
COc1cc([C@H]2c3[nH]c4ccccc4c3C[C@H]3C(=O)N4[C@@H](c5cc(OC)c(OC)c(OC)c5)c5[nH]c6ccccc6c5C[C@H]4C(=O)N23)cc(OC)c1OC,-4.1,-17.9,.,-8.7,2.3,.,.
Cc1c(C)c2cc(Cl)c(O)c(CN3CCN(C)CC3)c2oc1=O,7.2,-2.5,-7.3,.,15.3*,-1.4,-5.0
CCCNC(=O)Nc1ccc(C(F)(F)F)cc1,5.5,-23.1,-17.6,-11.9,-0.5,.,.
CC(C)CNS(=O)(=O)c1ccc(S(=O)(=O)N2CCC3(CC2)OCCO3)cc1,-1.7,-8.3,.,7.5,15.6*,-1.2,-5.2
COc1ccc(S(=O)(=O)n2nc(C)cc2C)c(C)c1C,50.1*,0.3,-1.2,.,48.1*,-2.2,-3.9
COCCNC(=O)c1ccc(N2CCCCC2)c(NS(=O)(=O)c2ccc(C)cc2)c1,21.8,4.5,-1.8,10.7,-0.2,.,.
O=C(COC(=O)C1(c2ccc(Cl)cc2)CCCC1)Nc1ncc(C(F)(F)F)cc1Cl,-8.2,-1.1,-16.7,4.5,29.2*,-1.4,0.0
COCCn1c(=O)sc2ccccc2c1=O,-2.1,-18.4,3.5,-12.1,26.9*,-0.7,-1.5
COc1ccc2[nH]c3c(=O)n4c(nc3c2c1)SCCC4,20.6,3.7,.,-23.3,35.7*,-1.7,-3.6
CCNc1nnc(-c2ccc(C)cc2)o1,-4.4,6.7,-23.9,26.3,0.0,.,.
Fc1ccc(COc2ccc3ccccc3c2CNc2nn[nH]n2)cc1,-0.2,-4.5,-8.1,-4.7,-0.5,.,.
Fc1ccc(COc2ccccc2C(=S)N2CCCC2)cc1,6.8,-14.4,-12.1,-4.2,1.5,.,.
CCN(CC)C(=O)Cn1c(=O)n(CCCCCC(=O)Nc2ccccc2)c(=O)c2sccc21,-8.2,-7.4,-12.2,7.9,11.6*,-2.0,-2.2
COc1ccc2cc(/C=N/NC(=O)c3ccc(CN(c4cccc(Cl)c4Cl)S(C)(=O)=O)cc3)c(Cl)nc2c1,80.5*,15.8,-6.9,4.4,42.6*,-1.7,-5.1
COCn1c(-c2cccc(Br)c2)nc2ccccc21,24.0,14.8,-19.4,23.3,82.2*,-0.2,7.2
CC(C)c1csc(CN2CCN(Cc3ccccc3)C(CCO)C2)n1 (configuration not stated),1.2,10.4,-22.9,-4.2,-1.6,.,.
CC(=O)NN1C(=O)c2ccc(Oc3ccc4c(c3)C(=O)N(NC(C)=O)C4=O)cc2C1=O,-6.9,-10.9,-5.5,-9.5,22.7*,-2.0,0.5
CCCc1nc(SC)[nH]c(=O)c1C,.,10.4,-8.8,-23.8,-0.5,.,.
O=C(Nc1ccccc1)C1=C[C@H](c2csc3ccccc23)C[C@H](OCc2ccc(CO)cc2)O1,46.9,-18.8,.,-9.7,16.4*,-0.6,-0.1
Cc1cc(Oc2ccc(-c3nnc(-c4ccccc4)o3)cc2[N+](=O)[O-])ccc1Cl,12.9,-1.7,-5.2,11.0,13.8*,-0.7,1.6
OCCC1CN(Cc2cc3c(cc2Cl)OCO3)CCN1C1CCCCC1 (configuration not stated),47.8,6.2,-10.7,5.0,-1.5,.,.
O=C(Cn1nnc(-c2ccccc2)n1)NNC(=O)c1ccco1,-4.7,-15.7,1.3,2.7,-0.3,.,.
NC(=O)CC(NC(=O)c1cccc(Br)c1)c1ccc(NCCN2CCOCC2)c([N+](=O)[O-])c1 (configuration not stated),.,.,18.6,.,.,.,.
Cc1cc(C)nc(NCCC(=O)O)n1,-7.9,-5.2,-11.0,-5.3,0.6,.,.
O=C(NCCc1ccccc1)N1CCCC(CNS(=O)(=O)Cc2ccccc2)C1 (configuration not stated),0.0,-6.8,-5.3,6.9,-2.0,.,.
SMILES,L major viab,S1P4 antag,Mdm2 ligase inh,S1P3 antagonist,S1P4 agonist,S1P4 ag conf,S1P1 agonist
C/C(=N/OC(=O)c1ccc(Cl)cc1Cl)c1oc(C)nc1C,.,1.9,-6.3,3.9,-0.2,.,.
CCN(CC)CCSc1nnc2c3cc(C)ccc3n(Cc3ccccc3)c2n1,.,-9.1,-13.3,-14.1,0.1,.,.
Oc1ccc2ccc3[nH]cnc3c2c1,.,4.4,-42.6,-12.7,-0.4,.,.
Cc1ccc(S(=O)(=O)n2cnc3cc([N+](=O)[O-])ccc32)cc1C,-3.4,-15.8,-16.0,.,1.2,.,.
O=C(/C=C/c1ccc(F)cc1)NC(=S)NNC(=O)c1cnccn1,.,-7.8,-9.9,1.8,2.3,.,.
CC(=O)NC(Cc1c[nH]c2ccccc12)C(=O)OCC(=O)Nc1ccc2c(c1)OCO2 (configuration not stated),1.7,2.5,-12.8,-21.2,1.8,.,.
NC(=O)C1CCN(C2CC(=O)N(Cc3cccs3)C2=O)CC1 (configuration not stated),-0.4,2.7,-31.2,.,28.0*,-2.3,5.8
Cc1c(C(=O)NN2CCCCC2)nn(-c2ccc(Cl)cc2Cl)c1-c1ccc(I)cc1,.,12.9,.,-1.7,1.2,.,.
COc1ccc(OC)c(NC(=O)c2ccccc2N(Cc2ccccc2)S(C)(=O)=O)c1,79.8*,-0.7,-2.1,3.6,57.5*,-1.7,-6.0
CC(C)(C)C(=O)NC1(C(F)(F)F)NC(=O)N(c2ccc(F)cc2)C1=O (configuration not stated),-3.3,-1.7,-4.9,-8.3,-0.6,.,.
COCCn1nnnc1C(c1cc2cc(C)ccc2[nH]c1=O)N1CCCCCC1 (configuration not stated),-6.6,-1.6,-9.5,-10.9,-0.7,.,.
O=c1cc(-c2ccc([N+](=O)[O-])cc2)c2ccc(O)cc2o1,-9.7,-7.1,5.9,-0.8,11.9*,1.5,7.6
NC(=S)Nc1cccc2[nH]ccc12,-0.3,6.2,-13.1,-2.5,-0.4,.,.
CCNC(=S)N(CCc1cccc(C)c1)Cc1cc2cc(OC)c(OC)cc2[nH]c1=O,8.1,-1.7,1.8,-2.0,50.8*,-1.3,-3.6
O=C(CCS(=O)(=O)Cc1ccccc1)N1CCN(c2ccc([N+](=O)[O-])cc2)CC1,0.9,-15.8,-1.8,-4.7,-1.8,.,.
Cc1ccc(S(=O)(=O)N2CCc3ccccc3C2CC(=O)O)cc1 (configuration not stated),.,8.6,-9.1,-19.2,25.9*,-1.9,-1.5
CCN(CC)S(=O)(=O)c1ccc(N(C)C)c(NC(=O)C2CCCC2)c1,.,-21.4,-13.6,-14.9,1.8,.,.
COc1ccc(OCC(=O)NNC(=O)c2cccc(S(=O)(=O)N(C)C)c2)cc1,-10.8,-2.1,-7.1,-3.9,2.3,.,.
CCN(CC(=O)Nc1cc(C)nn1-c1nc(C)cc(C)n1)Cc1ccccc1,52.6*,0.7,-1.8,.,194.8*,-1.8,1.3
C=CCc1c(O)c(CC)cc2c(C)cc(=O)oc12,.,-7.6,-4.2,-2.4,27.7*,6.0,6.6

# Screens as filed in PubChem BioAssay.
